According to ChEMBL document CHEMBL4406900, “Synthesis and antidepressant-like activity of novel alkoxy-piperidine derivatives targeting SSRI/5-HT1A/5-HT7” (Bioorg Med Chem Lett, 2019):

Key:
[1] = molecular target: T1, 5-hydroxytryptamine receptor 7 (Homo sapiens, UniProt P34969); test: Displacement of [3H]-LSD from 5HT7 receptor (unknown origin) expressed in CHO cell membranes at 1 uM incubated for 120 mins by scintillation counting method relative to control
Method in brief: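 Single-concentration radioligand displacement on receptor-expressing cell membrane homogenates: [3H]-8-OH-DPAT with HEK-293 membranes for 5-HT1A, [3H]-LSD with CHO membranes for 5-HT7. Values are given as inhibition ratio (%).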

[2] = molecular target: Sodium-dependent serotonin transporter (Rattus norvegicus) (UniProt P31652); test: Inhibition of rat synaptosomes 5HT transporter assessed as reduction in [3H]serotonin reuptake at 1 uM incubated for 15 mins by scintillation counting method relative to control; format: subcellular
Method in brief: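 Rat brain synaptosomes; inhibition of [3H]-5-HT incorporation through the serotonin uptake transporter at a single concentration, expressed as inhibition ratio (%).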

[3] = molecular target: T2, 5-hydroxytryptamine receptor 1A (Homo sapiens) (UniProt P08908); test: Displacement of [3H]-8-OH-DPAT from 5HT1A receptor (unknown origin) expressed in HEK293 cells membranes at 1 uM incubated for 60 mins by scintillation counting method relative to control; format: cell membranes
T2 sequence (whole entry): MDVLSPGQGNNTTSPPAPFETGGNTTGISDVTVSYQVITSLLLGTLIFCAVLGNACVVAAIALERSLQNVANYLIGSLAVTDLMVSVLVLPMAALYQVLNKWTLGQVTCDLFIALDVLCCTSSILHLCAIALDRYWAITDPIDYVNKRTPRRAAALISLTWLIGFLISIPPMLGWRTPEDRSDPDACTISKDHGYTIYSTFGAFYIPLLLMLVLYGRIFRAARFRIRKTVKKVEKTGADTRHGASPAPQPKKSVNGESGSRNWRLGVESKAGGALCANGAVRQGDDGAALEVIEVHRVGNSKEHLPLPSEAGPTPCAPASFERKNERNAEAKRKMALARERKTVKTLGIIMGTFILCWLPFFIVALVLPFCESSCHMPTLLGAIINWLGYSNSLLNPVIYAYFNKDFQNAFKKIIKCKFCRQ

[4] = molecular target: Sodium-dependent serotonin transporter (Rattus norvegicus, UniProt P31652); test: Inhibition of rat synaptosomes 5HT transporter assessed as reduction in [3H]serotonin reuptake incubated for 15 mins by scintillation counting method; format: subcellular
Method in brief: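 Serotonin uptake transporter assay: inhibition of [3H]-5-HT incorporation into rat brain synaptosomes. IC50 was derived from 8 concentrations, each in duplicate.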

[5] = molecular target: T1, 5-hydroxytryptamine receptor 7; test: Displacement of [3H]-LSD from 5HT7 receptor (unknown origin) expressed in CHO cell membranes incubated for 120 mins by scintillation counting method
Method in brief: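 For 5-HT7, [3H]-LSD displacement binding was run on CHO cell membrane homogenates. Ki came from 8 concentrations, each tested in duplicate.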

[6] = system: Mus musculus; test: Antidepressant activity in mouse assessed as decrease in immobility time at […], po administrated for daily for 7 days measured 1 hr post last dose by tail suspension test relative to control; format: functional; set-up: scale not given: the % may be the effect or the level left
[7] = system: Mus musculus; test: Antidepressant activity in mouse assessed as decrease in immobility time at 20 mg/kg, po administrated for daily for 7 days measured 1 hr post last dose by tail suspension test relative to control; format: functional; set-up: scale not given: the % may be the effect or the level left
Method in brief: (§1)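 Tail suspension test in male mice after 7 days of repeated PO dosing at 10, 20 or 40 mg/kg/day. Immobility time was recorded with n = 10 per group, given as mean ± SEM and tested against vehicle (*P < 0.05, **P < 0.01).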

[8] = molecular target: T3, 5-hydroxytryptamine receptor 1A (Homo sapiens, UniProt P08908); test: Displacement of [3H]-8-OH-DPAT from 5HT1A receptor (unknown origin) expressed in HEK293 cells membranes incubated for 60 mins by scintillation counting method; format: cell membranes
T3 sequence (P08908 whole entry): T2 sequence (whole entry)

[9] = system: Mus musculus; test: Antidepressant activity in mouse assessed as decrease in immobility time at 10 mg/kg, po administrated for daily for 7 days measured 1 hr post last dose by forced swim test relative to control; format: functional; set-up: scale not given: the % may be the effect or the level left
Method in brief: (§2)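 Male mice, repeated oral dosing at 10, 20 or 40 mg/kg/day for 7 days. Immobility time was scored in the forced swim test. n = 10 per group, mean ± SEM, compared with a vehicle group (*P < 0.05, **P < 0.01).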

[10] = system: Mus musculus; test: Antidepressant activity in mouse assessed as decrease in immobility time at 10 mg/kg, po administrated for daily for 7 days measured 1 hr post last dose by tail suspension test relative to control; format: functional; set-up: scale not given: the % may be the effect or the level left; method in brief: as §1
[11] = Half life in rat liver microsomes at 1 uM in presence of NADPH generating system measured for 10 to 90 mins by LC-MS/MS analysis; format: ADME, Microsome
Method in brief: (§3)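 Metabolic stability in rat or human liver microsomes, reported as t1/2 (min) and intrinsic clearance CL (µL/min/mg).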

[12] = Half life in human liver microsomes at 1 uM in presence of NADPH generating system measured for 10 to 90 mins by LC-MS/MS analysis; format: ADME, Microsome; method in brief: as §3
[13] = system: Mus musculus; test: Antidepressant activity in mouse assessed as decrease in immobility time at 40 mg/kg, po administrated for daily for 7 days measured 1 hr post last dose by forced swim test relative to control; format: functional; set-up: scale not given: the % may be the effect or the level left; method in brief: as §2
[14] = Clearance in rat liver microsomes at 1 uM in presence of NADPH generating system measured for 10 to 90 mins by LC-MS/MS analysis; format: ADME, Microsome; conditions: read-out: CLH; method in brief: as §3
[15] = system: Mus musculus; test: Antidepressant activity in mouse assessed as decrease in immobility time at 20 mg/kg, po administrated for daily for 7 days measured 1 hr post last dose by forced swim test relative to control; format: functional; set-up: scale not given: the % may be the effect or the level left; method in brief: as §2
[16] = Clearance in human liver microsomes at 1 uM in presence of NADPH generating system measured for 10 to 90 mins by LC-MS/MS analysis; format: ADME, Microsome; conditions: read-out: CLH; method in brief: as §3

Sequence of Sodium-dependent serotonin transporter (Rattus norvegicus) (P31652 whole entry): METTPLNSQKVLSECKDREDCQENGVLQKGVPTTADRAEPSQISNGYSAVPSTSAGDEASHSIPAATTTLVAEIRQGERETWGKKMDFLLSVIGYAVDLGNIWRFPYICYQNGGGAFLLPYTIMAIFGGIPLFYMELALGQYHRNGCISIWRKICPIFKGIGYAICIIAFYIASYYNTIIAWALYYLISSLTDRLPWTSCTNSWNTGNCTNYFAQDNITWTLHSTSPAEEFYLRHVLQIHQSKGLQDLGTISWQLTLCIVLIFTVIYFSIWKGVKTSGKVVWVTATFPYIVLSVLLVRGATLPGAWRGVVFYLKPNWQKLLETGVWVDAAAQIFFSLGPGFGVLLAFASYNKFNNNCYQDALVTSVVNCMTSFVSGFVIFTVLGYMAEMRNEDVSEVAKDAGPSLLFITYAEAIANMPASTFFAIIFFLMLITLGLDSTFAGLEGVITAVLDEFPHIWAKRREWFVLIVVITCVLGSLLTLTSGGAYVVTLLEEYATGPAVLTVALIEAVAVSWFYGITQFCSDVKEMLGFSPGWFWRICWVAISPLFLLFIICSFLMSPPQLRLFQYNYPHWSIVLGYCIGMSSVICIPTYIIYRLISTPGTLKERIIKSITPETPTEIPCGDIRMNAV
T1 sequence (P34969 whole entry): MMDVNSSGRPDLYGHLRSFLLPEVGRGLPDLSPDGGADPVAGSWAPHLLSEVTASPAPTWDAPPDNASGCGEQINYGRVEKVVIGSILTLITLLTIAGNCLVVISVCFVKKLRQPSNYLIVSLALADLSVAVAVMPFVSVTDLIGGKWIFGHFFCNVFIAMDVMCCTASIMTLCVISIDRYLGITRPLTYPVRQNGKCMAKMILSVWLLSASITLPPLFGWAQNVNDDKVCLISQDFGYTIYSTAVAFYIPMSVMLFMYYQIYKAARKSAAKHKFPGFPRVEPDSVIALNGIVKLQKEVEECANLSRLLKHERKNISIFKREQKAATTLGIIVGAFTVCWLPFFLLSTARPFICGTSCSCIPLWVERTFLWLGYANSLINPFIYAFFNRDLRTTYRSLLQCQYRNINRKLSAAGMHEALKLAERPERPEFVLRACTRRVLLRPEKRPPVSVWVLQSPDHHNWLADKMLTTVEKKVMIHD
Sequence of Sodium-dependent serotonin transporter (P31652 whole entry): as the sequence (P31652 whole entry) above

Fc1ccc2[nH]cc(C3CCN(CCOc4ccc(F)c(-c5ccccc5)c4)CC3)c2c1 showed an inhibition [1] of 54.2%, an inhibition [2] of 66.6% and an inhibition [3] of 96.9%.

Fc1ccc(OCCN2CCC(c3c[nH]c4ccc(F)cc34)CC2)c(-c2ccccc2F)c1 gave an inhibition [1] of 88.7%, an inhibition [2] of 97.1% and an inhibition [3] of 97.8%.

Compound Fc1ccc(OCCCN2CCC(Cc3c[nH]c4ccc(F)cc34)CC2)c(-c2ccccc2)c1 has an inhibition [1] of 86.4%, an inhibition [2] of 102% and an inhibition [3] of 81.9%.

N#Cc1ccc(-c2cc(F)ccc2OCCN2CCC(c3c[nH]c4ccc(F)cc34)CC2)cc1 gave an inhibition [1] of 95.8%, an inhibition [2] of 63% and an inhibition [3] of 97.5%.

With Fc1ccc(-c2cc(F)ccc2OCCN2CCC(c3c[nH]c4ccc(F)cc34)CC2)cc1 the inhibition [1] was 86.5%, the inhibition [2] was 90.6% and the inhibition [3] was 97.4%.

Compound Cc1ccc(-c2cc(F)ccc2OCCN2CCC(c3c[nH]c4ccc(F)cc34)CC2)cc1 has an inhibition [1] of 86.2%, an inhibition [2] of 38.9% and an inhibition [3] of 94.5%.

With Fc1cccc(-c2cc(F)ccc2OCCN2CCC(c3c[nH]c4ccc(F)cc34)CC2)c1 the IC50 [4] was 85 nM, the Ki [5] was 35 nM and the inhibition [1] was 91%. For the same compound, the Activity [6] was 17%, the Activity [7] was 2% and the Ki [8] was 17 nM. The Activity [9] was 20%, the Activity [10] was 8% and the half-life at 1 µM [11] was 22.9 min. For the same compound, the half-life at 1 µM [12] was 61.4 min, the Activity [13] was 27% and the inhibition [2] was 94.3%. For the same compound, the inhibition [3] was 95.9%, the microsomal CLint at 1 µM [14] was 60.4 µL/min/mg and the Activity [15] was 6%. It also gave a microsomal CLint at 1 µM [16] of 22.6 µL/min/mg.

Compound Fc1ccc(OCCN2CCC(c3c[nH]c4ccc(F)cc34)CC2)c(-c2ccc(Cl)cc2)c1 has an inhibition [1] of 80.3%, an inhibition [2] of 27.3% and an inhibition [3] of 95%.

Fc1ccc(OCCCN2CCC(c3c[nH]c4ccc(F)cc34)CC2)c(-c2ccccc2)c1 showed an inhibition [1] of 76.1%, an inhibition [2] of 87% and an inhibition [3] of 97.7%.

COc1ccc(-c2cc(F)ccc2OCCN2CCC(c3c[nH]c4ccc(F)cc34)CC2)cc1 gave an inhibition [1] of 95.9%, an inhibition [2] of 12.3% and an inhibition [3] of 98.7%.

With Fc1ccc(OCCN2CCC(CCc3c[nH]c4ccc(F)cc34)CC2)c(-c2ccccc2)c1 the inhibition [1] was 94.3%, the inhibition [2] was 99.8% and the inhibition [3] was 54.3%.

Work on Fc1ccc(OCCN2CCC(c3c[nH]c4ccc(F)cc34)CC2)c(-c2ccccc2)c1 yielded an IC50 [4] of 177 nM, a Ki [5] of 25 nM and an inhibition [1] of 90.4%. The Activity [6] was 24%, the Activity [7] was 22% and the Ki [8] was 12 nM. For the same compound, the Activity [9] was 17%, the Activity [10] was 10% and the half-life at 1 µM [11] was 34.5 min. For the same compound, the half-life at 1 µM [12] was 61.5 min, the Activity [13] was 22% and the inhibition [2] was 96.3%. For the same compound, the inhibition [3] was 94.2%, the microsomal CLint at 1 µM [14] was 40.2 µL/min/mg and the Activity [15] was 8%. The microsomal CLint at 1 µM [16] was 22.5 µL/min/mg.

With COc1ccc2c(c1)[C@]13CCCC[C@@H]1[C@H](C2)N(C)CC3 [DEXTROMETHORPHAN] the microsomal CLint at 1 µM [16] was 31 µL/min/mg.

For Cc1ccc(Sc2ccccc2N2CCNCC2)c(C)c1 [VORTIOXETINE], the inhibition [1] was 92.5%, the Activity [6] was 48% and the Activity [13] was 52%. It also gave an inhibition [2] of 101% and a microsomal CLint at 1 µM [16] of 6.5 µL/min/mg.

Fc1ccc(OCCN2CCC(Cc3c[nH]c4ccc(F)cc34)CC2)c(-c2ccccc2)c1 showed an inhibition [1] of 97.2%, an inhibition [2] of 101% and an inhibition [3] of 72.3%.
